Measurements published in ChEMBL document CHEMBL2424621, “Discovery, synthesis and biological evaluation of cycloprotoberberine derivatives as potential antitumor agents” (Eur J Med Chem, 2013).
pIC50: −log10 of the molar value. Values after ≈ are worked out from the molar mass of the structure shown. Active and inactive are the calls of the source. The rule behind the calls is not given here.

Tests used:
[1] = system: HCT-116; experiment: Antiproliferative activity against human HCT116 cells assessed as growth inhibition after 48 hrs by SRB assay; format: functional, cell-based; details: HCT-116, 48 h
Summary of the method: (§1)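 SRB assay. Cells were seeded at 4×10^3–8×10^3/mL in MEM-EBSS with 10% heat-inactivated FBS at 37 °C and 5% CO2, then treated at 0.039, 0.15, 0.63 and 2.5 µg/mL for 24 or 48 h. Cells were fixed with 50% TCA, stained with 0.4% SRB in 1% acetic acid and solubilized in 10 mM Trizma base, with absorbance read at 492 nm. IC50 is the concentration giving 50% of control cell number, from triplicates reported as mean and SD.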

[2] = system: HCT-116; experiment: Antiproliferative activity against human HCT116 cells assessed as growth inhibition after 24 hrs by SRB assay; format: functional, cell-based; details: HCT-116, 24 h; summary of the method: as §1
[3] = system: HepG2; experiment: Antiproliferative activity against human HepG2 cells assessed as growth inhibition after 48 hrs by SRB assay; format: functional, cell-based; details: HepG2, 48 h; summary of the method: as §1
[4] = system: HepG2; experiment: Antiproliferative activity against human HepG2 cells assessed as growth inhibition after 24 hrs by SRB assay; format: functional, cell-based; details: HepG2, 24 h; summary of the method: as §1
[5] = system: HepG2; experiment: Antiproliferative activity against human HepG2 cells assessed as growth inhibition at 0.6 ug/ml after 48 hrs by SRB assay; format: functional; details: HepG2, 48 h, read-out: GI
Summary of the method: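 Single-concentration SRB screen. HepG2 cells were grown in MEM-EBSS with 10% FBS and exposed to 0.6 µg/mL compound for 48 h alongside untreated controls. Cells were fixed with TCA and stained with SRB, then read at 492 nm. Results are given as % inhibition versus control, from triplicates reported as mean and SD.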

[6] = Antiproliferative activity against human MCF7/ADR cells assessed as growth inhibition after 24 to 48 hrs by SRB assay; format: functional, cell-based; details: NCI/ADR-RES
Summary of the method: (§2)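 Parental MCF-7 cells and doxorubicin-resistant MCF-7/ADrR cells were tested; the resistant line was maintained in medium containing DOX. Each line was treated at 0.039–2.5 µg/mL for 24 and 48 h. Growth was read by SRB staining after TCA fixation, with absorbance at 492 nm. IC50 is the concentration reducing cell number to 50% of control, from triplicates.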

[7] = biological target: T1, DNA topoisomerase 1 (Homo sapiens) (UniProt P11387); details: 18 to 36 uM
T1 sequence (whole entry): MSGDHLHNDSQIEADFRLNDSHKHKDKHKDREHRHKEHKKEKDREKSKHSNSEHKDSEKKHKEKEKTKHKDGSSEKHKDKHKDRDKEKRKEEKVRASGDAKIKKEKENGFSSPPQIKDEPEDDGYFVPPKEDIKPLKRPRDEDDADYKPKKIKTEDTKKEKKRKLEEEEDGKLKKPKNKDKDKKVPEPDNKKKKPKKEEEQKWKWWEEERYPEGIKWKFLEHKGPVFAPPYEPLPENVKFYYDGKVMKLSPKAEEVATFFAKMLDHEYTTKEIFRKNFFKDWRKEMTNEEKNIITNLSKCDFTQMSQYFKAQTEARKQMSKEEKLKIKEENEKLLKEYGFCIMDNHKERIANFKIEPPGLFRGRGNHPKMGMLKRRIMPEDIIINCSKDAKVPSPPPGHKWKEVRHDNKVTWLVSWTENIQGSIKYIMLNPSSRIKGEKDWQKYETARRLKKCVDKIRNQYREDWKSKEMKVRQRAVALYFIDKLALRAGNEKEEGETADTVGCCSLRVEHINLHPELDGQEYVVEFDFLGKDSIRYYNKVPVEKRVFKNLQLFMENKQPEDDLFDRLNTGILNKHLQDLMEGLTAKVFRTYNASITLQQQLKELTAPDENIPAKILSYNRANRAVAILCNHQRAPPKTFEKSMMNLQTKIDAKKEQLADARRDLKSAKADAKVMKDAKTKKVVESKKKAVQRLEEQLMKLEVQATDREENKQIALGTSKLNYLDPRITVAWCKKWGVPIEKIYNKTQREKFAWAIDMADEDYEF

[8] = biological target: DNA topoisomerase 2-alpha (Homo sapiens) (UniProt P11388); experiment: Inhibition of human DNA topoisomerase 2 assessed as decatenation of kinetoplast DNA at 15 ug/ml after 30 mins
Summary of the method: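 Decatenation assay with 0.15 µg kinetoplast DNA and 4 U human Top II. Buffer was 50 mM Tris-HCl pH 8, 120 mM KCl, 10 mM MgCl2, 0.5 mM ATP, 0.5 mM DTT and 30 µg/mL BSA, incubated at 37 °C for 30 min with or without compound. Reactions were stopped with Sarkosyl loading dye and run on 1% agarose in TAE at 4 V/cm for 40 min. Gels were stained with ethidium bromide and imaged under UV.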

[9] = biological target: T1, DNA topoisomerase 1 (Homo sapiens); experiment: Inhibition of human DNA topoisomerase 1 assessed as decrease in mobility of relaxed isomers of supercoiled pBR322 DNA at 15 uM after 30 mins
Summary of the method: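 Gel-based relaxation assay with 1 unit human Top I. Enzyme was preincubated with compound at 37 °C for 20 min, then 0.5 µg supercoiled pBR322 DNA was added and incubated at 37 °C for 30 min. Reactions were stopped with 0.5% SDS, bromophenol blue and 15% glycerol. Relaxed and supercoiled forms were resolved by agarose electrophoresis.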

[10] = system: HCT-116; experiment: Cell cycle arrest in human HCT116 cells assessed as accumulation at G2/M phase at 0.5 ug/ml after 24 hrs using propidium iodide staining by flow cytometric analysis (reference value: 22.2%); format: functional
[11] = system: HCT-116; experiment: Cell cycle arrest in human HCT116 cells assessed as accumulation at S phase at 0.5 ug/ml after 24 hrs using propidium iodide staining by flow cytometric analysis (reference value: 29.1%); format: functional
[12] = system: HCT-116; experiment: Cell cycle arrest in human HCT116 cells assessed as accumulation at G0/G1 phase at 0.5 ug/ml after 24 hrs using propidium iodide staining by flow cytometric analysis (reference value: 48.7%); format: functional
[13] = system: HCT-116; experiment: Cell cycle arrest in human HCT116 cells assessed as accumulation at G2/M phase at 0.5 ug/ml after 12 hrs using propidium iodide staining by flow cytometric analysis (reference value: 22.2%); format: functional
[14] = system: HCT-116; experiment: Cell cycle arrest in human HCT116 cells assessed as accumulation at S phase at 0.5 ug/ml after 12 hrs using propidium iodide staining by flow cytometric analysis (reference value: 29.1%); format: functional
[15] = system: HCT-116; experiment: Cell cycle arrest in human HCT116 cells assessed as accumulation at G0/G1 phase at 0.5 ug/ml after 12 hrs using propidium iodide staining by flow cytometric analysis (reference value: 48.7%); format: functional
[16] = system: HCT-116; experiment: Cell cycle arrest in human HCT116 cells assessed as accumulation at G2/M phase at 0.5 ug/ml after 4 hrs using propidium iodide staining by flow cytometric analysis (reference value: 22.2%); format: functional
[17] = system: HCT-116; experiment: Cell cycle arrest in human HCT116 cells assessed as accumulation at S phase at 0.5 ug/ml after 4 hrs using propidium iodide staining by flow cytometric analysis (reference value: 29.1%); format: functional
[18] = system: HCT-116; experiment: Cell cycle arrest in human HCT116 cells assessed as accumulation at G0/G1 phase at 0.5 ug/ml after 4 hrs using propidium iodide staining by flow cytometric analysis (reference value: 48.7%); format: functional
[19] = system: MCF7; experiment: Antiproliferative activity against human MCF7 cells assessed as growth inhibition after 24 to 48 hrs by SRB assay; format: functional, cell-based; summary of the method: as §2
[20] = biological target: DNA topoisomerase 2-alpha (Homo sapiens) (UniProt P11388); details: 100 ug/ml

Sequence of DNA topoisomerase 2-alpha (Homo sapiens) (P11388 whole entry): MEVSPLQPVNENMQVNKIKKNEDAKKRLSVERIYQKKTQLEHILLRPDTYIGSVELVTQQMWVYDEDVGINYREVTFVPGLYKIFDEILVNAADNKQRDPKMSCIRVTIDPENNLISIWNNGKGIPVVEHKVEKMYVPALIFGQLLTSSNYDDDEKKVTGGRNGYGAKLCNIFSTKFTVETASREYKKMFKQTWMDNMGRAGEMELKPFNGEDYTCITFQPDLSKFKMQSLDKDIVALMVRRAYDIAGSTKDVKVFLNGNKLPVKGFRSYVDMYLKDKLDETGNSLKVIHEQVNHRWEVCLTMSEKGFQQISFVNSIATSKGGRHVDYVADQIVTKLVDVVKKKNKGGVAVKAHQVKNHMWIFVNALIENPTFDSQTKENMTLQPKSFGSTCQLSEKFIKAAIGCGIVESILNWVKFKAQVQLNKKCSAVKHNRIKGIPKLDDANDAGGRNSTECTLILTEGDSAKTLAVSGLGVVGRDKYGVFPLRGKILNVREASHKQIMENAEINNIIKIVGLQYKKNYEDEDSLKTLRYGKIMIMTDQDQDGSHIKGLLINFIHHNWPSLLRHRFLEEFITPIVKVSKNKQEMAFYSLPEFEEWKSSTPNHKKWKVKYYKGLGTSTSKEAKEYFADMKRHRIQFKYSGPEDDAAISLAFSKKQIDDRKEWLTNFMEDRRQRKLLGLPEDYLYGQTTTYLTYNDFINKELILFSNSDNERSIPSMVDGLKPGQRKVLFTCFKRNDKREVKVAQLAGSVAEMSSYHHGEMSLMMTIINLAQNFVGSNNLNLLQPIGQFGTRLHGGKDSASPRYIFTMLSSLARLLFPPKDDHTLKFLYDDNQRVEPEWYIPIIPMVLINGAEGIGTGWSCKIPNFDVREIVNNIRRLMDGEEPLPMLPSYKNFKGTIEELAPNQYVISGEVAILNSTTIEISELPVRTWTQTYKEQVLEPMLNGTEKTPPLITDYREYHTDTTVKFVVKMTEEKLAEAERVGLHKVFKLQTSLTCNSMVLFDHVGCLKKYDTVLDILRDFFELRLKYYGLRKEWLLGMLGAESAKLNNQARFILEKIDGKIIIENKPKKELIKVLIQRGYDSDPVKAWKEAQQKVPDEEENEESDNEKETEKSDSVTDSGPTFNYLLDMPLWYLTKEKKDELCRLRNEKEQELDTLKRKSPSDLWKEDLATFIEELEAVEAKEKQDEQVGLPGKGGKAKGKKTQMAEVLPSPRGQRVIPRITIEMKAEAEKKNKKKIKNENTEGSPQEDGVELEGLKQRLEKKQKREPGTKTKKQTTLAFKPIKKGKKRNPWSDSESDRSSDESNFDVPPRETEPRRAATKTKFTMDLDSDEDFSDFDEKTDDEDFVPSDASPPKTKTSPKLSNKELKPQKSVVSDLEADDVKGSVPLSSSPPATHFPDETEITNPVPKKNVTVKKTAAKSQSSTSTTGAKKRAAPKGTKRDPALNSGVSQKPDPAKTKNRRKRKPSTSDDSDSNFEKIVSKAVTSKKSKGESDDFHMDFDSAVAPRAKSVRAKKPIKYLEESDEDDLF

Row | SMILES | pIC50 [1] | pIC50 [2] | pIC50 [3] | pIC50 [4] | inhibition of growth at 0.6 µg/mL [5] [%] | also measured
1 | COc1ccc2c(c[n+]3c4c2ccc2c5c(cc(c24)CC3)OCO5)c1OC | 5.77 | 6.25 | 6.15 | 5.92 | 53.4 | –
2 | COc1ccc2c(c[n+]3c4c2ccc2c5c(cc(c24)CC3)OCO5)c1OC(=O)c1ccc2c(c1)OCO2 | 6.35 | 5.51 | 6.66 | 6.38 | 88.6 | –
3 | COc1cccc2c1C(=O)c1c(O)c3c(c(O)c1C2=O)C[C@@](O)(C(=O)CO)C[C@@H]3O[C@H]1C[C@H](N)[C@H](O)[C@H](C)O1 [DOXORUBICIN] | – | – | – | – | – | IC50 [6]: 24.4 µg/mL (≈ 44.9 µM)
4 | CC[C@@]1(O)C(=O)OCc2c1cc1n(c2=O)Cc2cc3cc(O)ccc3nc2-1 [HYDROXYCAMPTOTHECIN] | – | – | – | – | 85.4 | inhibition [7]: Active
5 | COc1cc(C(=O)Oc2c(OC)ccc3c2c[n+]2c4c3ccc3c5c(cc(c34)CC2)OCO5)cc(OC)c1OC | 6.43 | 6.04 | 6.49 | 6.42 | 86.5 | –
6 | COc1ccc2c(c[n+]3c4c2ccc2c5c(cc(c24)CC3)OCO5)c1OC(=O)c1ccc(C)cc1 | – | – | – | – | 63.7 | –
7 | COc1ccc2c(c[n+]3c4c2ccc2c5c(cc(c24)CC3)OCO5)c1OC(=O)c1ccc(F)cc1F | 6.41 | 5.51 | 6.89 | 6.21 | 92.5 | –
8 | COc1ccc2c(c[n+]3c4c2ccc2c5c(cc(c24)CC3)OCO5)c1OC(=O)c1ccccc1Cl | – | – | – | – | 62.3 | –
9 | COc1ccc2c(c[n+]3c4c2ccc2c5c(cc(c24)CC3)OCO5)c1OC(=O)c1ccccc1.[Cl-] | 6.39 | 5.25 | 6.85 | 6.33 | 86.6 | inhibition [8]: Active; inhibition [9]: Active; Activity [10]: 73.3%; Activity [11]: 24.6%; Activity [12]: 2.18%; Activity [13]: 51.8%; Activity [14]: 45.9%; Activity [15]: 2.29%; Activity [16]: 29.3%; Activity [17]: 57.5%; Activity [18]: 13.2%; IC50 [6]: 3.66 µg/mL; IC50 [19]: 2.5 µg/mL
10 | COc1ccc2c(c[n+]3c4c2ccc2c5c(cc(c24)CC3)OCO5)c1OC(=O)c1ccc(F)cc1 | – | – | – | – | 70.3 | –
11 | COc1ccc2c(c[n+]3c4c2ccc2c5c(cc(c24)CC3)OCO5)c1OC(=O)c1ccc(F)c([N+](=O)[O-])c1 | – | – | – | – | 69.6 | –
12 | CCCCOc1c(OC)ccc2c1c[n+]1c3c2ccc2c4c(cc(c23)CC1)OCO4 | – | – | – | – | 62.6 | –
13 | COc1ccc2c(c[n+]3c4c2ccc2c5c(cc(c24)CC3)OCO5)c1OS(=O)(=O)c1ccccc1 | – | – | – | – | 56.2 | –
14 | COc1ccc2c(c[n+]3c4c2ccc2c5c(cc(c24)CC3)OCO5)c1OCc1ccccc1 | – | – | – | – | 53.3 | –
15 | COc1ccc2c(c[n+]3c4c2ccc2c5c(cc(c24)CC3)OCO5)c1OC(=O)c1ccc(C)c([N+](=O)[O-])c1 | – | – | – | – | 50.9 | –
16 | COc1ccc2c(c[n+]3c4c2ccc2c5c(cc(c24)CC3)OCO5)c1OC(=O)c1ccccc1F | 6.55 | 6.38 | 6.82 | 6.03 | 93.7 | –
17 | COc1ccc2c(c[n+]3c4c2ccc2c5c(cc(c24)CC3)OCO5)c1OS(=O)(=O)c1ccc(NC(C)=O)cc1 | – | – | – | – | 8.9 | –
18 | CCOc1c(OC)ccc2c1c[n+]1c3c2ccc2c4c(cc(c23)CC1)OCO4 | – | – | – | – | 41.9 | –
19 | COc1ccc2c(c[n+]3c4c2ccc2c5c(cc(c24)CC3)OCO5)c1O | – | – | – | – | 50 | –
20 | COc1ccc(C(=O)Oc2c(OC)ccc3c2c[n+]2c4c3ccc3c5c(cc(c34)CC2)OCO5)cc1 | 6.37 | 6.41 | 6.39 | 6.36 | 84.5 | –
21 | COc1ccc2c(c[n+]3c4c2ccc2c5c(cc(c24)CC3)OCO5)c1OCc1ccc(F)cc1F | – | – | – | – | 50.7 | –
22 | COc1cc([C@@H]2c3cc4c(cc3[C@@H](O[C@@H]3O[C@@H]5CO[C@@H](C)O[C@H]5[C@H](O)[C@H]3O)[C@H]3COC(=O)[C@H]23)OCO4)cc(OC)c1O | – | – | – | – | – | inhibition [20]: Active
23 | COc1ccc2c(c[n+]3c4c2ccc2c5c(cc(c24)CC3)OCO5)c1OC(C)=O | 6.08 | 7.05 | 6.72 | 6.00 | 88.7 | –
24 | COc1ccc(C(=O)Oc2c(OC)ccc3c2c[n+]2c4c3ccc3c5c(cc(c34)CC2)OCO5)cc1[N+](=O)[O-] | – | – | – | – | 53.6 | –
